Results as given in the array DNA melting data of Ke et al. (doi:10.1101/2024.01.08.574731).

Key:
[1] = folding enthalpy; higher = less favourable; fluorescence melt of hairpins on a sequencing array, two-state fit; conditions: sodium 0.088 M
Summary of the method: (§1)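 Cy3 fluorescence of library hairpins on a sequenced MiSeq flow cell, with annealed Cy3 and quencher oligos, was imaged in 50 mM Na-HEPES pH 8.0, 25 mM NaCl in 2.5 °C steps up to 60 °C. Signals were normalised to pre-quench Cy3 and to control variants. Melting temperature and folding enthalpy came from bootstrapped two-state fits, inverse-variance combined over four replicates. Fitted temperatures were raised by 9.35 °C to match UV melts.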

[2] = melting temperature; fluorescence melt of hairpins on a sequencing array, two-state fit, raised by 9.35 °C to match UV melts; conditions: sodium 0.088 M
Summary of the method: as §1

Q: For GTTTAGGGAAACCCAAAC ((((.((....)).)))), which folding enthalpy [1] is on record?
A: -24.7 kcal/mol

Q: What about the Tm [2] of the same sequence?
A: 33.2 °C

Q: Which folding enthalpy [1] does the source give for GGTATCGGAAACGATATC (.(((((....))))).) here?
A: -24.1 kcal/mol

Q: What about the Tm [2] of the same sequence?
A: 45.7 °C

Q: For GCAACACCGAAAGGTTGC (((..(((....)))))), which folding enthalpy [1] is on record?
A: -22.6 kcal/mol

Q: And the Tm [2]?
A: 49.8 °C

Q: For GATGGGGGAAACTCCGTC ((.((.(....).)).)), which folding enthalpy [1] is on record?
A: -20.2 kcal/mol

Q: And the Tm [2]?
A: 38 °C

Q: Which results are given for GCCTTAGGAAACTAAGGC (((((((....)))))))?
A: folding enthalpy [1]: -37 kcal/mol; Tm [2]: 60.3 °C

Q: Which folding enthalpy [1] does the source give for GCGAGGCGAAAGCGTGGC ((.(.((....)).).)) here?
A: -15.2 kcal/mol

Q: And the Tm [2]?
A: 48.9 °C

Q: What does the source list for GATCTAGGATAGATC ((((((...))))))?
A: folding enthalpy [1]: -32.1 kcal/mol; Tm [2]: 48.7 °C

Q: Which folding enthalpy [1] does the source give for GCGATTTTCGC ((((...)))) here?
A: -22 kcal/mol

Q: What about the Tm [2] of the same sequence?
A: 52.3 °C

Q: Which results are given for GGTTTCACGAAAGTGACC (((..(((....))))))?
A: folding enthalpy [1]: -12.3 kcal/mol; Tm [2]: 29.2 °C

Q: Which folding enthalpy [1] does the source give for GATCGCGCGGGCGATC ((((((....)))))) here?
A: -32.9 kcal/mol

Q: What about the Tm [2] of the same sequence?
A: 67.2 °C

Q: For GATGGGGGAAACCTCATC ((((.((....)).)))), which folding enthalpy [1] is on record?
A: -28.4 kcal/mol

Q: What about the Tm [2] of the same sequence?
A: 46.3 °C

Q: For GTTTGCGAAAGCAGGAAC ((((((....)))..))), which folding enthalpy [1] is on record?
A: -10.3 kcal/mol

Q: And the Tm [2]?
A: 30.7 °C

Q: For GTCCCCGAAAGGGTCGAC ((((((....)))..))), which folding enthalpy [1] is on record?
A: -13.6 kcal/mol

Q: And the Tm [2]?
A: 35.4 °C

Q: Which results are given for GATCGAGCAGTCGATC ((((((....))))))?
A: folding enthalpy [1]: -39.7 kcal/mol; Tm [2]: 54.3 °C

Q: For GCACATGGAAACGTGTGC (((((.(....).))))), which folding enthalpy [1] is on record?
A: -45.2 kcal/mol

Q: And the Tm [2]?
A: 55.5 °C

Q: With GCTCCCCGAAAGGGAAGC (((.(((....))).))) as the sequence, how does the folding enthalpy [1] read?
A: -34 kcal/mol

Q: And the Tm [2]?
A: 56.5 °C

Q: For GGACTAGCGAAAGCTTCC (((..(((....)))))), which folding enthalpy [1] is on record?
A: -10.7 kcal/mol

Q: What about the Tm [2] of the same sequence?
A: 27.5 °C

Q: For GGGATAGAAATATCCC ((((((....)))))), which folding enthalpy [1] is on record?
A: -30.3 kcal/mol

Q: What about the Tm [2] of the same sequence?
A: 51.1 °C

Q: With GCTGCCGGAAACGGCAAC (.(((((....))))).) as the sequence, how does the folding enthalpy [1] read?
A: -10.9 kcal/mol

Q: What about the Tm [2] of the same sequence?
A: 47.4 °C

Q: Which folding enthalpy [1] does the source give for GATCCGGTCCCGGATC ((((((....)))))) here?
A: -35.4 kcal/mol

Q: And the Tm [2]?
A: 65.3 °C

Q: For GTGGATGCGAAAGCACAC (((..(((....)))))), which folding enthalpy [1] is on record?
A: -17.9 kcal/mol

Q: And the Tm [2]?
A: 45.4 °C

Q: Which folding enthalpy [1] does the source give for GGTAGTGGAAACATTGCC ((.(.((....)).).)) here?
A: -17.1 kcal/mol

Q: What about the Tm [2] of the same sequence?
A: 28.5 °C

Q: Which folding enthalpy [1] does the source give for GTGCGTGGAAACGTGCAC ((((..(....)..)))) here?
A: -25.3 kcal/mol

Q: And the Tm [2]?
A: 50.8 °C

Q: Which folding enthalpy [1] does the source give for GTCGGCGAAAGCCGGGAC ((((((....)))..))) here?
A: -8.08 kcal/mol

Q: And the Tm [2]?
A: 44.1 °C

Q: Which folding enthalpy [1] does the source give for GTTTCCGAAAGGAACAAC ((((((....)))..))) here?
A: -13.7 kcal/mol

Q: What about the Tm [2] of the same sequence?
A: 31.2 °C

Q: Which folding enthalpy [1] does the source give for GCCCGTGGAAACACGGAC (.(((((....))))).) here?
A: -14.5 kcal/mol

Q: What about the Tm [2] of the same sequence?
A: 50.2 °C

Q: What does the source list for GCCCAGTCGAAAGACGGC (((..(((....))))))?
A: folding enthalpy [1]: -13.4 kcal/mol; Tm [2]: 49.3 °C

Q: Which folding enthalpy [1] does the source give for GATCTATAGATAGATC ((((((....)))))) here?
A: -32.6 kcal/mol

Q: What about the Tm [2] of the same sequence?
A: 39.9 °C

Q: For GCTGACGGAAACGCCAGC ((((.((....)).)))), which folding enthalpy [1] is on record?
A: -42.1 kcal/mol

Q: What about the Tm [2] of the same sequence?
A: 55.3 °C

Q: Which folding enthalpy [1] does the source give for GCAAGGCCGAAAGGCTGC (((..(((....)))))) here?
A: -14.8 kcal/mol

Q: What about the Tm [2] of the same sequence?
A: 51.6 °C

Q: What does the source list for GGCTACGAAAGTATCGCC ((((((....)))..)))?
A: folding enthalpy [1]: -22.5 kcal/mol; Tm [2]: 40.6 °C

Q: Which results are given for GCCAAGTCGAAAGACGGC (((..(((....))))))?
A: folding enthalpy [1]: -25.6 kcal/mol; Tm [2]: 52.7 °C

Q: For GCGTTCGAAAGAACACGC ((((((....)))..))), which folding enthalpy [1] is on record?
A: -22.1 kcal/mol

Q: What about the Tm [2] of the same sequence?
A: 50.5 °C

Q: What does the source list for GGTGGCGAAAGCCCTACC ((((((....)))..)))?
A: folding enthalpy [1]: -13.2 kcal/mol; Tm [2]: 36.1 °C

Q: What does the source list for CGGAGCGGAAACGCCCG (((.(((....))))))?
A: folding enthalpy [1]: -30.6 kcal/mol; Tm [2]: 55.6 °C

Q: Which folding enthalpy [1] does the source give for GTCCGTCGAAAGACCGAC (((.(((....))).))) here?
A: -21.5 kcal/mol

Q: What about the Tm [2] of the same sequence?
A: 42.8 °C

Q: What does the source list for GCGAGTGATCGC ((((....))))?
A: folding enthalpy [1]: -21.9 kcal/mol; Tm [2]: 54.3 °C

Q: For GCCGGGCGAAAGCCTAGC ((..(((....)))..)), which folding enthalpy [1] is on record?
A: -13.6 kcal/mol

Q: What about the Tm [2] of the same sequence?
A: 44.1 °C

Q: For GCACGCGGAAACGTGTGC ((((.((....)).)))), which folding enthalpy [1] is on record?
A: -46 kcal/mol

Q: What about the Tm [2] of the same sequence?
A: 66.7 °C

Q: For GTGGGTACGAAAGTACAC (((..(((....)))))), which folding enthalpy [1] is on record?
A: -31.6 kcal/mol

Q: What about the Tm [2] of the same sequence?
A: 55 °C

Q: What does the source list for GTGCTATCGAAAGATCAC (((..(((....))))))?
A: folding enthalpy [1]: -13 kcal/mol; Tm [2]: 30.6 °C

Q: Which folding enthalpy [1] does the source give for GCTTCGCGAAAGCGGTGC ((..(((....)))..)) here?
A: -14.6 kcal/mol

Q: And the Tm [2]?
A: 49.3 °C

Q: Which folding enthalpy [1] does the source give for GATCGACAGCTCGATC ((((((....)))))) here?
A: -41.2 kcal/mol

Q: What about the Tm [2] of the same sequence?
A: 49.4 °C

Q: For GGCTGACGAAAGTCCGCC (((.(((....))).))), which folding enthalpy [1] is on record?
A: -36.6 kcal/mol

Q: What about the Tm [2] of the same sequence?
A: 58.6 °C

Q: With GGTTACCGAAAGGTGACC (((.(((....))).))) as the sequence, how does the folding enthalpy [1] read?
A: -41.4 kcal/mol

Q: What about the Tm [2] of the same sequence?
A: 58.8 °C

Q: Which folding enthalpy [1] does the source give for GTCACAGGAAACCGTGAC (((((.(....).))))) here?
A: -30.3 kcal/mol

Q: And the Tm [2]?
A: 49.1 °C
